Laboratory results reported in ChEMBL document CHEMBL4715736, “Identification of anticancer agents based on the thieno[2,3-b]pyridine and 1H-pyrazole molecular scaffolds” (2016).

Key:
Assay type in all cases: functional
OVCAR-4 [1] = assay: Growth inhibition of human OVCAR-4 cells assessed as cell growth at 0.01 uM incubated for 48 hrs by sulforhodamine B assay relative to control; conditions: read-out: Activity
HOP-92 = assay: Growth inhibition of human HOP-92 cells assessed as cell growth at 0.01 uM incubated for 48 hrs by sulforhodamine B assay relative to control; conditions: read-out: Activity
CAKI-1 = assay: Growth inhibition of human CAKI-1 cells assessed as cell growth at 0.01 uM incubated for 48 hrs by sulforhodamine B assay relative to control; conditions: read-out: Activity
In short: (§1)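 NCI Developmental Therapeutics Program NCI60 panel. Compounds that were active in the 10 µM one-dose screen went on to dose–response testing. Growth at each concentration is expressed relative to untreated control (100%). GI50 (concentration giving 50% of maximal inhibition of proliferation) and TGI (concentration giving total growth inhibition) were derived from the curves.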

MDA-MB-231 [2] = assay: Growth inhibition of human MDA-MB-231 cells assessed as cell growth at 1 uM incubated for 48 hrs by sulforhodamine B assay relative to control; conditions: read-out: Activity
SNB-75 [3] = assay: Growth inhibition of human SNB-75 cells incubated for 48 hrs by sulforhodamine B assay
In short: (§2)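 NCI DTP 60-line human tumour panel. Dose-response curves were run only for ligands active in the initial 10 µM screen. GI50 (concentration giving 50% of maximal inhibition of proliferation) and TGI (concentration giving total growth inhibition) were derived from these curves.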

OVCAR-3 = assay: Growth inhibition of human OVCAR-3 cells assessed as cell growth at 0.1 uM incubated for 48 hrs by sulforhodamine B assay relative to control; conditions: read-out: Activity
BT-549 = assay: Growth inhibition of human BT-549 cells incubated for 48 hrs by sulforhodamine B assay; in short: as §1
RXF 393 [4] = assay: Growth inhibition of human RXF 393 cells assessed as cell growth at 0.1 uM incubated for 48 hrs by sulforhodamine B assay relative to control; conditions: read-out: Activity
UO-31 = assay: Growth inhibition of human UO-31 cells assessed as cell growth at 100 uM incubated for 48 hrs by sulforhodamine B assay relative to control; conditions: read-out: Activity
SN12C = assay: Growth inhibition of human SN12C cells incubated for 48 hrs by sulforhodamine B assay; in short: as §2
UACC-257 = assay: Growth inhibition of human UACC-257 cells incubated for 48 hrs by sulforhodamine B assay; in short: as §2
SK-MEL-28 = assay: Growth inhibition of human SK-MEL-28 cells assessed as cell growth at 0.01 uM incubated for 48 hrs by sulforhodamine B assay relative to control; conditions: read-out: Activity
OVCAR-5 = assay: Growth inhibition of human OVCAR-5 cells assessed as cell growth at 100 uM incubated for 48 hrs by sulforhodamine B assay relative to control; conditions: read-out: Activity
SK-MEL-5 = assay: Growth inhibition of human SK-MEL-5 cells assessed as cell growth at 0.1 uM incubated for 48 hrs by sulforhodamine B assay relative to control; conditions: read-out: Activity
UACC-62 = assay: Growth inhibition of human UACC-62 cells assessed as cell growth at 0.01 uM incubated for 48 hrs by sulforhodamine B assay relative to control; conditions: read-out: Activity
OVCAR-8 [5] = assay: Growth inhibition of human OVCAR-8 cells assessed as cell growth at 0.1 uM incubated for 48 hrs by sulforhodamine B assay relative to control; conditions: read-out: Activity
MDA-MB-231 [6] = assay: Growth inhibition of human MDA-MB-231 cells assessed as cell growth at 0.1 uM incubated for 48 hrs by sulforhodamine B assay relative to control; conditions: read-out: Activity
HT-29 = assay: Growth inhibition of human HT-29 cells assessed as cell growth at 1 uM incubated for 48 hrs by sulforhodamine B assay relative to control; conditions: read-out: Activity
SW-620 [7] = assay: Growth inhibition of human SW-620 cells assessed as cell growth at 0.1 uM incubated for 48 hrs by sulforhodamine B assay relative to control; conditions: read-out: Activity
CCRF-CEM = assay: Growth inhibition of human CCRF-CEM cells assessed as cell growth at 100 uM incubated for 48 hrs by sulforhodamine B assay relative to control; conditions: read-out: Activity; in short: as §1
NCI-H23 = assay: Growth inhibition of human NCI-H23 cells assessed as cell growth at 0.01 uM incubated for 48 hrs by sulforhodamine B assay relative to control; conditions: read-out: Activity
HCT-116 = assay: Growth inhibition of human HCT-116 cells assessed as cell growth at 100 uM incubated for 48 hrs by sulforhodamine B assay relative to control; conditions: read-out: Activity
SW-620 [8] = assay: Growth inhibition of human SW-620 cells assessed as cell growth at 100 uM incubated for 48 hrs by sulforhodamine B assay relative to control; conditions: read-out: Activity
SK-MEL-2 = assay: Growth inhibition of human SK-MEL-2 cells assessed as cell growth at 0.01 uM incubated for 48 hrs by sulforhodamine B assay relative to control; conditions: read-out: Activity
SF-539 = assay: Growth inhibition of human SF-539 cells assessed as cell growth at 0.01 uM incubated for 48 hrs by sulforhodamine B assay relative to control; conditions: read-out: Activity
RPMI-8226 = assay: Growth inhibition of human RPMI-8226 cells incubated for 48 hrs by sulforhodamine B assay; in short: as §2
HCC 2998 = assay: Growth inhibition of human HCC 2998 cells assessed as cell growth at 0.1 uM incubated for 48 hrs by sulforhodamine B assay relative to control; conditions: read-out: Activity; in short: as §1
SNB-75 [9] = assay: Growth inhibition of human SNB-75 cells assessed as cell growth at 0.01 uM incubated for 48 hrs by sulforhodamine B assay relative to control; conditions: read-out: Activity
RXF 393 [10] = assay: Growth inhibition of human RXF 393 cells assessed as cell growth at 0.01 uM incubated for 48 hrs by sulforhodamine B assay relative to control; conditions: read-out: Activity
NCI-H322M = assay: Growth inhibition of human NCI-H322M cells assessed as cell growth at 0.1 uM incubated for 48 hrs by sulforhodamine B assay relative to control; conditions: read-out: Activity
OVCAR-4 [11] = assay: Growth inhibition of human OVCAR-4 cells incubated for 48 hrs by sulforhodamine B assay; in short: as §2
OVCAR-8 [12] = assay: Growth inhibition of human OVCAR-8 cells assessed as cell growth at 100 uM incubated for 48 hrs by sulforhodamine B assay relative to control; conditions: read-out: Activity
NCI/ADR-RES = assay: Growth inhibition of human NCI/ADR-RES cells incubated for 48 hrs by sulforhodamine B assay
In short: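 NCI60 panel at the NCI Developmental Therapeutics Program. Only compounds active in the 10 µM screen went to dose-response testing. GI50, the concentration giving 50% of maximal inhibition of proliferation, and TGI, the concentration giving total growth inhibition, were derived from the dose-response curves.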

SF-295 = assay: Growth inhibition of human SF-295 cells assessed as cell growth at 0.1 uM incubated for 48 hrs by sulforhodamine B assay relative to control; conditions: read-out: Activity
[13] = read-out: LC50 (the source's name)

## Cc1cc(C)c(NC(=O)c2sc3nc4c(cc3c2N)CN(Cc2ccccc2)CC4)c(C)c1
OVCAR-4 [1]
  growth at 0.01 µM: 93%
HOP-92
  growth at 0.01 µM: 85%
CAKI-1
  growth at 0.01 µM: 88%
MDA-MB-231 [2]
  growth at 1 µM: 89%
SNB-75 [3]
  GI50: 2.35 µM
  LC50: > 100 µM
  TGI: 11 µM
OVCAR-3
  growth at 0.1 µM: 105%
BT-549
  GI50: 4.05 µM
  TGI: 57.6 µM
BT-549; [13]
  CC50: > 100 µM
RXF 393 [4]
  growth at 0.1 µM: 89%
UO-31
  growth at 100 µM: -1%
SN12C
  GI50: 5.6 µM
  TGI: > 100 µM
SN12C; [13]
  CC50: > 100 µM
UACC-257
  GI50: 6.71 µM
  LC50 (concentration killing 50% of cells): > 100 µM
  TGI: > 100 µM
SK-MEL-28
  growth at 0.01 µM: 97%
OVCAR-5
  growth at 100 µM: 14%
SK-MEL-5
  growth at 0.1 µM: 93%
UACC-62
  growth at 0.01 µM: 101%
OVCAR-8 [5]
  growth at 0.1 µM: 97%
MDA-MB-231 [6]
  growth at 0.1 µM: 101%
HT-29
  growth at 1 µM: 90%
SW-620 [7]
  growth at 0.1 µM: 98%
CCRF-CEM
  growth at 100 µM: -3%
NCI-H23
  growth at 0.01 µM: 102%
HCT-116
  growth at 100 µM: -64%
SW-620 [8]
  growth at 100 µM: -43%
SK-MEL-2
  growth at 0.01 µM: 108%
SF-539
  growth at 0.01 µM: 91%
RPMI-8226
  GI50: 3.18 µM
  LC50: > 100 µM
  TGI: 35.1 µM
HCC 2998
  growth at 0.1 µM: 98%
SNB-75 [9]
  growth at 0.01 µM: 82%
RXF 393 [10]
  growth at 0.01 µM: 92%
NCI-H322M
  growth at 0.1 µM: 97%
OVCAR-4 [11]
  GI50: 6.72 µM
  TGI: > 100 µM
OVCAR-4 [11]; [13]
  CC50: > 100 µM
OVCAR-8 [12]
  growth at 100 µM: 14%
NCI/ADR-RES
  GI50: 1.64 µM
  TGI: 6.24 µM
NCI/ADR-RES; [13]
  CC50: > 100 µM
SF-295
  growth at 0.1 µM: 92%
